Data published in ChEMBL document CHEMBL3593187, “Modified quaternary ammonium salts as potential antimalarial agents” (Bioorg Med Chem, 2015).

Tests used:
Plasmodium falciparum [1] = test: Antiplasmodial activity against chloroquine-resistant Plasmodium falciparum W2 assessed as inhibition of parasite growth after 72 hrs by parasite lactate dehydrogenase assay; type: functional, organism-based; details: W2, 72 h
Method in brief: (§1)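 Asynchronous P. falciparum cultures (parasitaemia 1–1.5%, 1% final haematocrit, human type A-positive erythrocytes) in RPMI 1640 with 1% AlbuMaxII, 0.01% hypoxanthine, 20 mM Hepes and 2 mM glutamine. Cultures were exposed to serial dilutions (10 mg/mL stocks in water or DMSO) for 72 h at 37 °C under 1% O2/5% CO2/94% N2. Growth was read as pLDH activity (OD650), and IC50 is the mean ± SD of ≥3 independent experiments in duplicate.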

Plasmodium falciparum [2] = test: Resistance index, ratio of IC50 for chloroquine-resistant Plasmodium falciparum W2 to IC50 for chloroquine-sensitive Plasmodium falciparum D10; type: functional
Method in brief: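 Resistance index is the IC50 against W2 divided by the IC50 against D10. Each IC50 came from a 72 h pLDH growth assay (OD650) on asynchronous cultures at 1% haematocrit and 37 °C, with ≥3 independent experiments in duplicate.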

[3] = Cytotoxicity against HMEC1 assessed as inhibition of cell proliferation after 72 hrs by MTT assay; details: Homo sapiens, HMEC-1, 72 h
Method in brief: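 HMEC-1 cells grown in MCDB 131 with 10% fetal calf serum, 10 ng/mL EGF, hydrocortisone, 2 mM glutamine and 20 mM Hepes. Serial compound dilutions, 72 h at 37 °C in 5% CO2, then MTT for 3 h. Formazan dissolved in SDS/DMF lysing buffer (pH 4.7), read at 550 nm (ref 650 nm). IC50 from triplicates, at least three runs.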

[4] = Selectivity index, ratio of IC50 for HMEC1 to IC50 for chloroquine-sensitive Plasmodium falciparum D10
Method in brief: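 Ratio of HMEC-1 IC50 (72 h MTT) to D10 IC50. […] Serial dilutions (final DMSO ≤1%), 72 h at 37 °C under 1% O2/5% CO2/94% N2. Growth read as pLDH activity (OD650). Mean of ≥3 experiments in duplicate.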

Plasmodium falciparum [5] = test: Antiplasmodial activity against chloroquine-sensitive Plasmodium falciparum D10 assessed as inhibition of parasite growth after 72 hrs by parasite lactate dehydrogenase assay; type: functional, organism-based; details: D10, 72 h; method in brief: as §1
[6] = Selectivity index, ratio of IC50 for HMEC1 to IC50 for chloroquine-resistant Plasmodium falciparum W2
Method in brief: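 Selectivity index is the IC50 on HMEC-1 divided by the IC50 on W2. HMEC-1 cells were grown in MCDB 131 with 10% FCS, EGF, hydrocortisone and Hepes, then given serial dilutions for 72 h at 37 °C in 5% CO2. MTT was added for 3 h, formazan was dissolved in SDS/DMF lysis buffer at pH 4.7, and absorbance was read at 550/650 nm. Each test was run in triplicate at least three times.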

**Q.** What does the source list for `C/C=C/C=C/C=C/C[N+](C)(CCCCCCCCCCCC)Cc1ccccc1.[I-]` (centres undefined)?
**A.** IC50 (Plasmodium falciparum [1]): 330 nM; Ratio IC50 (Plasmodium falciparum [2]): 1.2; IC50 [3]: 5900 nM; Ratio IC50 [4]: 23; IC50 (Plasmodium falciparum [5]): 250 nM; Ratio IC50 [6]: 18

**Q.** With `C/C=C/C=C/C=C/C[N+](C)(CCCCCCCCCCCCCC)Cc1ccccc1.[I-]` (centres undefined) as the molecule, how does the IC50 (Plasmodium falciparum [1]) read?
**A.** 310 nM

**Q.** What about the “Ratio IC50” value (Plasmodium falciparum [2]) of the same molecule?
**A.** 1.4

**Q.** What about the IC50 [3] of the same molecule?
**A.** 23000 nM

**Q.** And the Ratio IC50 [4]?
**A.** 102

**Q.** What about the IC50 (Plasmodium falciparum [5]) of the same molecule?
**A.** 220 nM

**Q.** What about the Ratio IC50 [6] of the same molecule?
**A.** 75

**Q.** With `C/C=C/C=C/C=C/C[N+](C)(C)CCCCCCCCCCCCCCCC.[I-]` as the molecule, how does the IC50 (Plasmodium falciparum [1]) read?
**A.** 950 nM

**Q.** And the “Ratio IC50” value (Plasmodium falciparum [2])?
**A.** 1.5

**Q.** And the IC50 [3]?
**A.** 7070 nM

**Q.** What about the Ratio IC50 [4] of the same molecule?
**A.** 11

**Q.** And the IC50 (Plasmodium falciparum [5])?
**A.** 620 nM

**Q.** And the Ratio IC50 [6]?
**A.** 7

**Q.** Which IC50 (Plasmodium falciparum [1]) does the source give for `C/C=C/C=C/C=C/C[N+](C)(CCCCCCCCCCCCCCCCCC)Cc1ccccc1.[I-]` (centres undefined) here?
**A.** 610 nM

**Q.** And the “Ratio IC50” value (Plasmodium falciparum [2])?
**A.** 1.3

**Q.** And the IC50 [3]?
**A.** 7020 nM

**Q.** What about the Ratio IC50 [4] of the same molecule?
**A.** 15

**Q.** What about the IC50 (Plasmodium falciparum [5]) of the same molecule?
**A.** 450 nM

**Q.** And the Ratio IC50 [6]?
**A.** 11

**Q.** For `C/C=C/C=C/C=C/C[N+](C)(C)CCCCCCCCCCCCC.[I-]`, which IC50 (Plasmodium falciparum [1]) is on record?
**A.** 630 nM

**Q.** And the “Ratio IC50” value (Plasmodium falciparum [2])?
**A.** 1.7

**Q.** And the IC50 [3]?
**A.** 5630 nM

**Q.** What about the Ratio IC50 [4] of the same molecule?
**A.** 15

**Q.** What about the IC50 (Plasmodium falciparum [5]) of the same molecule?
**A.** 360 nM

**Q.** What about the Ratio IC50 [6] of the same molecule?
**A.** 8

**Q.** Which IC50 [3] does the source give for `CCN(CC)CCCC(C)Nc1ccnc2cc(Cl)ccc12` (centres undefined) [CHLOROQUINE] here?
**A.** > 20000 nM

**Q.** For `C/C=C/C=C/C=C/C(=O)O`, which IC50 (Plasmodium falciparum [1]) is on record?
**A.** > 28400 nM

**Q.** And the IC50 (Plasmodium falciparum [5])?
**A.** > 28400 nM

**Q.** Which IC50 (Plasmodium falciparum [1]) does the source give for `C/C=C/C=C/C=C/C[N+](C)(CCCCCCCCCCCCCCCC)Cc1ccccc1` (centres undefined) here?
**A.** > 8640 nM

**Q.** And the IC50 [3]?
**A.** 5990 nM

**Q.** What about the IC50 (Plasmodium falciparum [5]) of the same molecule?
**A.** > 8640 nM

**Q.** With `C/C=C/C=C/C=C/C[N+](C)(C)CCCCCCCCCCCCCC.[I-]` as the molecule, how does the IC50 (Plasmodium falciparum [1]) read?
**A.** 530 nM

**Q.** And the “Ratio IC50” value (Plasmodium falciparum [2])?
**A.** 2.5

**Q.** What about the IC50 [3] of the same molecule?
**A.** 7890 nM

**Q.** And the Ratio IC50 [4]?
**A.** 36

**Q.** And the IC50 (Plasmodium falciparum [5])?
**A.** 210 nM

**Q.** And the Ratio IC50 [6]?
**A.** 14

**Q.** Which IC50 (Plasmodium falciparum [1]) does the source give for `C/C=C/C=C/C=C/C[N+](C)(C)CCCCCCCCCCCC.[I-]` here?
**A.** 4710 nM

**Q.** What about the “Ratio IC50” value (Plasmodium falciparum [2]) of the same molecule?
**A.** 1.1

**Q.** And the IC50 [3]?
**A.** > 20000 nM

**Q.** What about the IC50 (Plasmodium falciparum [5]) of the same molecule?
**A.** 4280 nM

**Q.** For `C/C=C/C=C/C=C/C[N+](C)(C)CCCCCCCCCCCCCCCCCC.[I-]`, which IC50 (Plasmodium falciparum [1]) is on record?
**A.** 1530 nM

**Q.** And the “Ratio IC50” value (Plasmodium falciparum [2])?
**A.** 1.3

**Q.** What about the IC50 [3] of the same molecule?
**A.** 16700 nM

**Q.** And the Ratio IC50 [4]?
**A.** 14

**Q.** What about the IC50 (Plasmodium falciparum [5]) of the same molecule?
**A.** 1150 nM

**Q.** What about the Ratio IC50 [6] of the same molecule?
**A.** 10

**Q.** With `CCCCCCCCCCCC[N+](C)(C)CCCCCCCC.[Br-]` as the molecule, how does the IC50 (Plasmodium falciparum [1]) read?
**A.** 480 nM

**Q.** What about the “Ratio IC50” value (Plasmodium falciparum [2]) of the same molecule?
**A.** 2.5

**Q.** What about the IC50 [3] of the same molecule?
**A.** 8690 nM

**Q.** What about the Ratio IC50 [4] of the same molecule?
**A.** 44

**Q.** What about the IC50 (Plasmodium falciparum [5]) of the same molecule?
**A.** 190 nM

**Q.** And the Ratio IC50 [6]?
**A.** 18

**Q.** For `C/C=C/C=C/C=C/C[N+](C)(CCCCCCCCCCCCC)Cc1ccccc1.[I-]` (centres undefined), which IC50 (Plasmodium falciparum [1]) is on record?
**A.** 520 nM

**Q.** And the “Ratio IC50” value (Plasmodium falciparum [2])?
**A.** 0.6

**Q.** And the IC50 [3]?
**A.** 21200 nM

**Q.** And the Ratio IC50 [4]?
**A.** 24

**Q.** And the IC50 (Plasmodium falciparum [5])?
**A.** 870 nM

**Q.** And the Ratio IC50 [6]?
**A.** 41
